Data set [1] has as its target T1, 3-hydroxy-3-methylglutaryl-coenzyme A reductase (Rattus norvegicus, UniProt P51639).
T1 sequence (P51639 whole entry): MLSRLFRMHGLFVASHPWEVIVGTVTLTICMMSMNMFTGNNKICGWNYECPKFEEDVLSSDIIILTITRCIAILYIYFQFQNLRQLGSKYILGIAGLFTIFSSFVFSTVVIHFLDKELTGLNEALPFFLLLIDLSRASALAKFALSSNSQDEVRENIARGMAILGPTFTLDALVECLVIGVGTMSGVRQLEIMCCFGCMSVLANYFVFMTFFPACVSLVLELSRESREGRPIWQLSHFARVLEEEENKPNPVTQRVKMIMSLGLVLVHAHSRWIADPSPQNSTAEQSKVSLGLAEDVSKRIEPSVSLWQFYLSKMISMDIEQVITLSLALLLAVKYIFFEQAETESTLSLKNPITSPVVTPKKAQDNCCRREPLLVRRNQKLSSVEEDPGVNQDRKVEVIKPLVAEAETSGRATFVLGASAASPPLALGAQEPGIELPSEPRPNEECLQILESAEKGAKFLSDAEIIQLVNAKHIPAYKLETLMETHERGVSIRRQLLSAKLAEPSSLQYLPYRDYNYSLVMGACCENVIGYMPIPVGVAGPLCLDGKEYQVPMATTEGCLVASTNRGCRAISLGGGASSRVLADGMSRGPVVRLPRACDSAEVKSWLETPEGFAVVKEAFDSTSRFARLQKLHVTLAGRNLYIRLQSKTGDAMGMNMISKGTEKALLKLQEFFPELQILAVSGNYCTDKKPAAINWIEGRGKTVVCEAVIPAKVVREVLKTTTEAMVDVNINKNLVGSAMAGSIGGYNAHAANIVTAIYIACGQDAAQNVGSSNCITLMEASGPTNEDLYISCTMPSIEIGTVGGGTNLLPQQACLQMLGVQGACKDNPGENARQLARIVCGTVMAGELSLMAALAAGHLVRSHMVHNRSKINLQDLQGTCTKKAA
The data set is described as follows: Inhibition of rat liver microsomal HMG-CoA reductase. An outline of the steps:
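Test agents run as sodium salts of the dihydroxy carboxylic acids, against rat liver microsomal enzyme. Five dose levels per inhibitor, at least in duplicate, on at least two separate occasions. IC50 given as the mean, with pravastatin sodium salt as reference.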
A general note: Microsomes from liver hold many membrane-bound enzymes, among them those of drug oxidation.

Data set [2] in a line: Lipophilicity was determined. In kind it is physicochemical. To be noted: octanol/water.

Each structure is given as a SMILES string.

As usually defined, the IC50 is the concentration needed to halve the response being measured. Read a low IC50 as greater potency. In general, logD refers to lipophilicity at a set pH, counting ionised and neutral species. The low end stands for lower lipophilicity, the high end for higher lipophilicity.

In turn, `COC(=O)C[C@H](O)C[C@H](O)/C=C/n1c(C(C)C)cc(-c2cccc(Br)c2)c1-c1ccc(F)cc1` gave an IC50 in data set [1] of 0.5 nM. The compound further yielded a logD in data set [2] of 2.8.

`COC(=O)C[C@H](O)C[C@H](O)/C=C/n1c(C(C)C)cc(-c2cccc(Cl)c2)c1-c1ccc(F)cc1`: in data set [1], the IC50 came to 2 nM. This compound showed a logD in data set [2] of 2.57.

As to `COC(=O)C[C@H](O)C[C@H](O)/C=C/n1c(C(C)C)cc(-c2ccccc2)c1-c1ccc(F)cc1`, the IC50 in data set [1] came out at 2 nM.

Compound `COC(=O)C[C@H](O)C[C@H](O)CCn1c(C(C)C)cc(-c2ccc(F)cc2)c1-c1ccc(F)cc1` came in with an IC50 in data set [1] of 105 nM.

Take `COC(=O)C[C@H](O)C[C@H](O)/C=C/n1c(C(C)C)cc(-c2ccccn2)c1-c1ccc(F)cc1`: the IC50 in data set [1] stood at 2 nM.

Take `COC(=O)C[C@H](O)C[C@H](O)/C=C/n1c(C(C)C)cc(-c2ccc(F)cc2)c1-c1cccc(Br)c1`: it took 69 nM to reach half-maximal inhibition in data set [1] (IC50).

`COC(=O)C[C@H](O)C[C@H](O)/C=C/n1c(C(C)C)cc(-c2ccc(F)cc2)c1-c1ccccc1` returned an IC50 in data set [1] of 25 nM.

Take `COC(=O)C[C@H](O)C[C@H](O)/C=C/n1c(C(C)C)cc(-c2ccc(F)cc2)c1-c1ccc(F)cc1`: the IC50 in data set [1] was found to be 2 nM. Moreover, in data set [2], the logD is 2.1.

In data set [1], `COC(=O)C[C@H](O)C[C@H](O)/C=C/n1c(C(C)C)cc(-c2ccncc2)c1-c1ccc(F)cc1` yielded an IC50 of 5 nM. The same compound came in with a logD in data set [2] of 0.9.

As for `COC(=O)C[C@H](O)C[C@H](O)/C=C/n1c(C(C)C)cc(-c2ccc(F)cc2)c1-c1cccc(Cl)c1`, in data set [1], half-maximal inhibition (IC50) was put at 71 nM.

`COC(=O)C[C@H](O)C[C@H](O)/C=C/n1c(-c2ccc(F)cc2)c(-c2ccc(F)cc2)c(Br)c1C(C)C` showed an IC50 in data set [1] of 0.3 nM. This IC50 is about 240-fold lower than that of the compound before.

Regarding `CC[C@H](C)C(=O)O[C@H]1C[C@@H](C)C=C2C=C[C@H](C)[C@H](CC[C@@H]3C[C@@H](O)CC(=O)O3)[C@H]21` [LOVASTATIN], the IC50 in data set [1] turned out to be 3 nM. This IC50 lies about 10-fold higher than the previous one.

In data set [1], `CC[C@H](C)C(=O)O[C@H]1C[C@H](O)C=C2C=C[C@H](C)[C@H](CC[C@@H](O)C[C@@H](O)CC(=O)O)[C@H]21` [PRAVASTATIN SODIUM] returned an IC50 of 5 nM. Against the preceding compound, the IC50 is about 1.7-fold higher.
